One compound from PubChem BioAssay AID651945 (The Scripps Research Institute Molecular Screening Center, 2012) can be followed below.

The target of the test is Heat shock 70 kDa protein 1A (Homo sapiens) (UniProt P0DMV8). Kind of test: Hsp70 gene expression change – cell-based, fluorescence, HeLa, orthogonal assay, late-stage follow-up (AID 651945). To be noted: HeLa Hsp70 mRNA, qRT-PCR, 4 h; at 10 µM; active compounds read high. The essentials:
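Material: HeLa cells; control set: DMSO vehicle baseline; medium: HEPES-buffered DMEM, 10% FBS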
In general terms: Real-time PCR tracks product formation cycle by cycle.

Each structure is given as a SMILES string.

Sequence of Heat shock 70 kDa protein 1A (Homo sapiens) (P0DMV8 whole entry, looked up): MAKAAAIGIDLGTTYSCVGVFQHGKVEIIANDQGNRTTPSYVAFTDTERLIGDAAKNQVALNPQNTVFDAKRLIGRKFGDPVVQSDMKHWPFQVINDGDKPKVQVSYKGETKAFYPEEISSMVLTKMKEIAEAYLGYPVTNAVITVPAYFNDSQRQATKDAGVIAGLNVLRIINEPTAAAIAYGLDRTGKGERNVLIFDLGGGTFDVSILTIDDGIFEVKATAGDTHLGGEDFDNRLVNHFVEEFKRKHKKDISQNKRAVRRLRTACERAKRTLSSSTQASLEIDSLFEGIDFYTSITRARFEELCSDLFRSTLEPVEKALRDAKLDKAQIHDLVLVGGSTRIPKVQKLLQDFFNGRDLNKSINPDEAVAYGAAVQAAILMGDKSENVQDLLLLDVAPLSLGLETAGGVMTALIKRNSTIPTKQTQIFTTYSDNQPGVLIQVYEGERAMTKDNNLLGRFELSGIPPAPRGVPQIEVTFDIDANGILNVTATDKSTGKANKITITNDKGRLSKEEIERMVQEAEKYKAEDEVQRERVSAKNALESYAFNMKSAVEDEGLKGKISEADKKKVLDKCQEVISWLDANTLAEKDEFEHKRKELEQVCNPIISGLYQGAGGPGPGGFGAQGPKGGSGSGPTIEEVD

For `COc1ccc(/C=C/C=C2C(=O)NC(=O)NC2=O)cc1`, the fold change was 2.4.
